ChEMBL document CHEMBL1126202, “Dual-action penems and carbapenems” (J Med Chem, 1992)
≈ marks a conversion by molar mass, not a printed value.

Assays:
Enterobacter cloacae = test: In vitro antibacterial activity against enterobacter cloacae P99 (constitutive beta-lactamase producer); assay type: functional
Summary of the method: (§1)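 MIC was determined by agar dilution on Mueller-Hinton agar. Serial 2-fold aqueous dilutions were diluted 10-fold in agar to give final concentrations of 128 to 0.0156 μg/mL. Plates were inoculated by Steers replicator with overnight broth cultures diluted 100-fold.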

Escherichia coli [1] = test: In vitro antibacterial activity against Escherichia coli UB1005 (nalidixic acid-resistant strain); assay type: functional; summary of the method: as §1
Escherichia coli [2] = test: In vitro antibacterial activity against Escherichia coli TEM-1 (constitutive beta-lactamase producer); assay type: functional; summary of the method: as §1
Pseudomonas aeruginosa [3] = test: In vitro antibacterial activity against Pseudomonas aeruginosa 8780; assay type: functional; summary of the method: as §1
Staphylococcus aureus [4] = test: In vitro antibacterial activity against staphylococcus aureus smith; assay type: functional; summary of the method: as §1
[5] = test system: Bacteroides thetaiotaomicron; test: (§2) In vitro antibacterial activity against Bacteroides thetaiotaomicron 62B; assay type: functional
Summary of the method: (§3)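 Anaerobic MICs were determined in microtiter plates in Schaedler's broth supplemented with coenzyme I and hemin. Incubation was under an oxygen-free hydrogen-carbon dioxide atmosphere.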

Escherichia coli [6] = test: Effect on replication DNA biosynthesis in Escherichia coli H560 (permeabilised cells).; assay type: functional, organism-based
Summary of the method: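 Toluene-permeabilized E. coli H560 cells were used. Replicative DNA synthesis was measured as ATP-dependent [3H]thymidine incorporation into trichloroacetic acid-insoluble material. IC50 is the concentration giving 50% inhibition.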

Escherichia coli [7] = test: In vitro antibacterial activity against Escherichia coli 257; assay type: functional
Pseudomonas aeruginosa [8] = test: In vitro antibacterial activity against Ps. aeruginosa 18SH (constitutive beta-lactamase producer); assay type: functional; summary of the method: as §1
Proteus mirabilis = test: In vitro antibacterial activity against Proteus mirabilis 90; assay type: functional
Summary of the method: (§4)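 Proteus MICs were determined by agar dilution on Mueller-Hinton agar containing 3% agar. Serial 2-fold dilutions gave final concentrations of 128 to 0.0156 μg/mL. Plates were replicator-inoculated with 100-fold-diluted overnight broth cultures.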

Klebsiella pneumoniae [9] = test: In vitro antibacterial activity against klebsiella pneumoniae A; assay type: functional
Summary of the method: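 Agar-dilution MIC on Mueller-Hinton agar. Serial 2-fold dilutions were made in water, giving final agar concentrations of 128 to 0.0156 μg/mL. Inoculum was an overnight broth culture diluted 100-fold, applied with a multipoint replicator.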

[10] = Stability in pH 7.4 phosphate buffer at 37 degree C.; assay type: physicochemical
Summary of the method: (§5)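 Compounds were held in pH 7.4 phosphate buffer at 37 °C and monitored by reverse-phase HPLC on a PRP-1 column with UV detection at 275–286 nm. The mobile phase was 0.01 M tetradecyltrimethylammonium bromide in pH 8.2 phosphate/acetonitrile. Product-peak decline was followed to at least 50%, and half-life was taken from semilogarithmic plots.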

Bacteroides fragilis [11] = test: In vitro antibacterial activity against Bacteroides fragilis F117A; assay type: functional
Summary of the method: (§6)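 MIC by broth dilution in microtiter plates, run in an oxygen-free hydrogen–carbon dioxide atmosphere. Medium: Schaedler's broth with coenzyme I and hemin added.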

Staphylococcus aureus [12] = test: (§7) In vitro antibacterial activity against Staphylococcus aureus 753 (constitutive beta-lactamase producer); assay type: functional
Summary of the method: (§8)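 MIC by agar dilution on Mueller-Hinton agar. Compounds were serially 2-fold diluted in water, final 128 to 0.0156 μg/mL in agar. Inoculum: overnight broth culture diluted 100-fold, applied with a Steers replicator.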

Staphylococcus aureus [13] = test: In vitro antibacterial activity against Staphylococcus aureus 67(methicillin resistant); assay type: functional; summary of the method: as §8
Clostridium perfringens = test: In vitro antibacterial activity against Clostridium perfringens 13424; assay type: functional; summary of the method: as §6
Streptococcus pyogenes = test: In vitro antibacterial activity against Streptococcus pyogenes 4; assay type: functional
Summary of the method: (§9)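 Streptococcal MICs were determined by agar dilution on brain heart infusion agar supplemented with 20 units/mL bovine liver catalase. Final concentrations were 128 to 0.0156 μg/mL from 2-fold dilutions. Inocula were overnight broth cultures diluted 100-fold, applied by Steers replicator.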

Bacteroides fragilis [14] = test: In vitro antibacterial activity against bacteroides fragilis S2; assay type: functional
Summary of the method: (§10)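 Anaerobic MIC, run in microtiter plates in Schaedler's broth supplemented with coenzyme I and hemin. Incubated in an oxygen-free hydrogen–carbon dioxide atmosphere.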

Clostridioides difficile [15] = test: In vitro antibacterial activity against Clostridium difficile 701; assay type: functional
Serratia marcescens [16] = test: In vitro antibacterial activity against serratia marcescens SM (constitutive beta-lactamase producer); assay type: functional; summary of the method: as §1
Streptococcus pneumoniae [17] = test: In vitro antibacterial activity against streptococcus pneumoniae 6301; assay type: functional; summary of the method: as §9
Citrobacter freundii [18] = test: In vitro antibacterial activity against citrobacter freundii BS-16 (constitutive beta-lactamase producer); assay type: functional; summary of the method: as §1
Escherichia coli [19] = test: In vitro antibacterial activity against Escherichia coli 25922; assay type: functional; summary of the method: as §1
Proteus vulgaris = test: In vitro antibacterial activity against proteus vulgaris ATCC 6380 (constitutive beta-lactamase producer); assay type: functional; summary of the method: as §4
Klebsiella pneumoniae [20] = test: In vitro antibacterial activity against Klebsiella pneumoniae A; assay type: functional; summary of the method: as §1
Serratia marcescens [21] = test: In vitro antibacterial activity against Serratia marcescens SM (constitutive beta-lactamase producer); assay type: functional; summary of the method: as §1
Staphylococcus aureus [22] = test: as §7; assay type: functional; summary of the method: as §1; remark: listed apart in the source
[23] = test system: Bacteroides thetaiotaomicron; test: as §2
[24] = test system: Bacteroides thetaiotaomicron; test: microbe, parasite or virus in culture
Bacteroides fragilis [25] = test: In vitro antibacterial activity against Bacteroides fragilis S2; assay type: functional; summary of the method: as §3
Streptococcus pneumoniae [26] = test: In vitro antibacterial activity against Streptococcus pneumoniae 6301; assay type: functional; summary of the method: as §9
Citrobacter freundii [27] = test: In vitro antibacterial activity against Citrobacter freundii BS-16 (constitutive beta-lactamase producer); assay type: functional; summary of the method: as §1
Hathewaya histolytica = test: In vitro antibacterial activity against clostridium histolyticum 503-86; assay type: functional; summary of the method: as §10
Clostridioides difficile [28] = test: In vitro antibacterial activity against Clostridium difficile 651; assay type: functional
[29] = Stability in pH 7.4 phosphate buffer at 37 degree C; assay type: physicochemical; summary of the method: as §5
Pseudomonas aeruginosa [30] = test: In vitro antibacterial activity against Pseudomonas aeruginosa 18SH (constitutive beta-lactamase producer); assay type: functional; summary of the method: as §1

C[C@@H](O)[C@H]1C(=O)N2C(C(=O)[O-])=C(COC(=O)c3cn(CCF)c4c(F)c(N5CCN(C)CC5)c(F)cc4c3=O)C[C@H]12.[Na+]
MIC (Enterobacter cloacae): 0.125 µg/mL
MIC (Escherichia coli [1]): 1 µg/mL
MIC (Escherichia coli [2]): 0.125 µg/mL
MIC (Pseudomonas aeruginosa [3]): 4 µg/mL
MIC (Staphylococcus aureus [4]): 0.125 µg/mL
MIC [5]: 4 µg/mL
IC50 (Escherichia coli [6]): 10 µg/mL
MIC (Escherichia coli [7]): 0.125 µg/mL
MIC (Pseudomonas aeruginosa [8]): 2 µg/mL
MIC (Proteus mirabilis): 1 µg/mL
MIC (Klebsiella pneumoniae [9]): 0.25 µg/mL
half-life [10]: 11 h
MIC (Bacteroides fragilis [11]): 1 µg/mL
MIC (Staphylococcus aureus [12]): 1 µg/mL
MIC (Staphylococcus aureus [13]): 1 µg/mL
MIC (Clostridium perfringens): < 0.125 µg/mL
MIC (Streptococcus pyogenes): 0.0157 µg/mL
MIC (Bacteroides fragilis [14]): < 0.125 µg/mL
MIC (Clostridioides difficile [15]): 4 µg/mL
MIC (Serratia marcescens [16]): 0.25 µg/mL
MIC (Streptococcus pneumoniae [17]): 0.0157 µg/mL
MIC (Citrobacter freundii [18]): 0.25 µg/mL
MIC (Escherichia coli [19]): 0.12 µg/mL
MIC (Proteus vulgaris): 0.25 µg/mL

O=C(O)c1cn(C2CC2)c2cc(N3CCNCC3)c(F)cc2c1=O [CIPROFLOXACIN]
MIC (Klebsiella pneumoniae [20]): 0.25 µg/mL (≈ 0.754 µM)
MIC (Serratia marcescens [21]): 0.0313 µg/mL (≈ 0.0945 µM)
MIC (Staphylococcus aureus [22]): 0.25 µg/mL (≈ 0.754 µM)
MIC (Escherichia coli [2]): 0.0156 µg/mL (≈ 0.0471 µM)
MIC [23]: > 128 µg/mL
MIC (Proteus mirabilis): 0.0625 µg/mL (≈ 0.189 µM)
MIC (Staphylococcus aureus [13]): 0.5 µg/mL (≈ 1.51 µM)
MIC [24]: 0.25 µg/mL (≈ 0.754 µM)
MIC (Streptococcus pyogenes): 0.5 µg/mL (≈ 1.51 µM)
MIC (Bacteroides fragilis [25]): 4 µg/mL (≈ 12.1 µM)
MIC (Streptococcus pneumoniae [26]): 1 µg/mL (≈ 3.02 µM)
MIC (Citrobacter freundii [27]): 0.0313 µg/mL (≈ 0.0945 µM)

C[C@@H](O)[C@H]1C(=O)N2C(C(=O)[O-])=C(COC(=O)N3CCN(c4cc5c(cc4F)c(=O)c(C(=O)O)cn5C4CC4)CC3)[C@H](C)[C@H]12.[K+]
MIC (Hathewaya histolytica): < 0.125 µg/mL
MIC (Enterobacter cloacae): 0.0313 µg/mL
MIC (Escherichia coli [2]): 0.0313 µg/mL
MIC (Pseudomonas aeruginosa [3]): 0.5 µg/mL
MIC (Staphylococcus aureus [4]): 0.125 µg/mL
MIC [5]: 16 µg/mL
MIC (Escherichia coli [7]): < 0.0156 µg/mL
MIC (Proteus mirabilis): 0.125 µg/mL
MIC (Klebsiella pneumoniae [9]): 0.0625 µg/mL
MIC (Clostridioides difficile [28]): 4 µg/mL
MIC (Bacteroides fragilis [11]): 4 µg/mL
MIC (Staphylococcus aureus [12]): 0.5 µg/mL
MIC (Staphylococcus aureus [13]): 0.5 µg/mL
MIC (Clostridium perfringens): < 0.125 µg/mL
MIC (Streptococcus pyogenes): 0.0313 µg/mL
MIC (Bacteroides fragilis [14]): 1 µg/mL
MIC (Clostridioides difficile [15]): 1 µg/mL
MIC (Serratia marcescens [16]): 0.0625 µg/mL
half-life [29]: 5 h
MIC (Streptococcus pneumoniae [17]): 0.0313 µg/mL
MIC (Citrobacter freundii [18]): 0.0625 µg/mL
MIC (Pseudomonas aeruginosa [30]): 0.5 µg/mL
MIC (Proteus vulgaris): 0.0313 µg/mL

CN1CCN(c2c(F)cc3c(=O)c(C(=O)O)cn(CCF)c3c2F)CC1 [FLEROXACIN]
MIC (Hathewaya histolytica): 0.25 µg/mL (≈ 0.677 µM)
MIC (Enterobacter cloacae): 0.0313 µg/mL (≈ 0.0847 µM)
MIC (Escherichia coli [1]): 0.5 µg/mL (≈ 1.35 µM)
MIC (Escherichia coli [2]): 0.0625 µg/mL (≈ 0.169 µM)
MIC (Pseudomonas aeruginosa [3]): 2 µg/mL (≈ 5.42 µM)
MIC (Staphylococcus aureus [4]): 0.25 µg/mL (≈ 0.677 µM)
MIC [5]: 64 µg/mL (≈ 173 µM)
IC50 (Escherichia coli [6]): 1 µg/mL (≈ 2.71 µM)
MIC (Escherichia coli [7]): 0.0313 µg/mL (≈ 0.0847 µM)
MIC (Pseudomonas aeruginosa [8]): 1 µg/mL (≈ 2.71 µM)
MIC (Proteus mirabilis): 0.25 µg/mL (≈ 0.677 µM)
MIC (Klebsiella pneumoniae [9]): 0.0625 µg/mL (≈ 0.169 µM)
MIC (Clostridioides difficile [28]): 16 µg/mL (≈ 43.3 µM)
MIC (Bacteroides fragilis [11]): 64 µg/mL (≈ 173 µM)
MIC (Staphylococcus aureus [12]): 0.5 µg/mL (≈ 1.35 µM)
MIC (Staphylococcus aureus [13]): 0.5 µg/mL (≈ 1.35 µM)
MIC (Clostridium perfringens): 0.5 µg/mL (≈ 1.35 µM)
MIC (Streptococcus pyogenes): 2 µg/mL (≈ 5.42 µM)
MIC (Bacteroides fragilis [14]): 8 µg/mL (≈ 21.7 µM)
MIC (Clostridioides difficile [15]): 16 µg/mL (≈ 43.3 µM)
MIC (Serratia marcescens [16]): 0.0625 µg/mL (≈ 0.169 µM)
MIC (Streptococcus pneumoniae [17]): 4 µg/mL (≈ 10.8 µM)
MIC (Citrobacter freundii [18]): 0.125 µg/mL (≈ 0.338 µM)
MIC (Escherichia coli [19]): 0.03 µg/mL (≈ 0.0812 µM)
MIC (Proteus vulgaris): 0.0625 µg/mL (≈ 0.169 µM)
